Assay results as given in ChEMBL document CHEMBL2046412, “Xanthine oxidase inhibitory activity of constituents of Cinnamomum cassia twigs” (Bioorg Med Chem Lett, 2012).

Assays:
[1] = molecular target: T1, Xanthine dehydrogenase/oxidase (Homo sapiens, UniProt P47989); assay: Inhibition of xanthine oxidase- mediated uric acid formation at 50 ug/mL after 5 mins by spectrophotometry
[2] = molecular target: T1, Xanthine dehydrogenase/oxidase; assay: Inhibition of xanthine oxidase- mediated uric acid formation after 5 mins by spectrophotometry
Summary of the method: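 Inhibition was taken relative to uric acid formed in the uninhibited control, and IC50 was derived from the mean of triplicate measurements.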

T1 sequence (P47989 whole entry): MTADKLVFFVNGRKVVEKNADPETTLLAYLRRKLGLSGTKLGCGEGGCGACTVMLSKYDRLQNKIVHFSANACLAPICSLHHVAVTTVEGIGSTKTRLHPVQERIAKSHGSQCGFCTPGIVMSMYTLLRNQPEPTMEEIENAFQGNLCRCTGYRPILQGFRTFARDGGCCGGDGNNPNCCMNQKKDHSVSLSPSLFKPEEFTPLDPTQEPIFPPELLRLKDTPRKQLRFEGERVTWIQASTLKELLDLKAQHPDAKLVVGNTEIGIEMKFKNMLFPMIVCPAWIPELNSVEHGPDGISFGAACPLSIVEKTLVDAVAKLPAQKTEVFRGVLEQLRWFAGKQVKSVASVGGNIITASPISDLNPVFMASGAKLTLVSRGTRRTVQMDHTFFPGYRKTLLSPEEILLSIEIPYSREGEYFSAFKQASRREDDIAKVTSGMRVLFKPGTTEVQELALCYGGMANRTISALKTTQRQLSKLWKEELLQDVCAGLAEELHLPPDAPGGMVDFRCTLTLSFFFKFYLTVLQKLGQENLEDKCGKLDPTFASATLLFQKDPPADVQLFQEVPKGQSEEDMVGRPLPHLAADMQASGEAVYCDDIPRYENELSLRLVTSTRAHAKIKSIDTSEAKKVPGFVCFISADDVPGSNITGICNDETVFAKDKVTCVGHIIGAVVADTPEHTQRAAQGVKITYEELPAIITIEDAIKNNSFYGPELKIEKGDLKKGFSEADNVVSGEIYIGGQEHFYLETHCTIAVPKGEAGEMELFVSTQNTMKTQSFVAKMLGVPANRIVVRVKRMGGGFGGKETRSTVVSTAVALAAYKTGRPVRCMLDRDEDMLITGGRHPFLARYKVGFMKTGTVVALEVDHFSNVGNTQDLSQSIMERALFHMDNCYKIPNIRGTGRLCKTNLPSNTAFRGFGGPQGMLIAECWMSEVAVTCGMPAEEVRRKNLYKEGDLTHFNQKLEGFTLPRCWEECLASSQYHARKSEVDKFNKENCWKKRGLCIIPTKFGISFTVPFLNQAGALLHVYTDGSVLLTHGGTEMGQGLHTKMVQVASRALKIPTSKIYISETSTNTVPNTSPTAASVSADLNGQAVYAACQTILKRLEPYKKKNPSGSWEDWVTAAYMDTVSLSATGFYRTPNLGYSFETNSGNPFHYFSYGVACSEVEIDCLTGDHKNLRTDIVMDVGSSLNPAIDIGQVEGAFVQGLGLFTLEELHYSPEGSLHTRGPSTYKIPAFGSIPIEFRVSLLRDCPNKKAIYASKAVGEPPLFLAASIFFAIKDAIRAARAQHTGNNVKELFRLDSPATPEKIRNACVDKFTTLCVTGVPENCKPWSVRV

inhibition at 50 µg/mL [1] [%] | IC50 [2] [µM] | SMILES
95.8 | 85.1 | COc1ccccc1/C=C/C=O
94.2 | 98.5 | O=C/C=C/c1ccccc1O [2-HYDROXYCINNAMALDEHYDE]
22.2 | > 112 | COC(=O)c1cccc(O[C@@H]2O[C@H](CO[C@@H]3OC[C@](O)(CO)[C@H]3O)[C@@H](O)[C@H](O)[C@H]2O)c1 [CINNACASOLIDE A]
35.4 | > 113 | OC/C=C/c1ccccc1O[C@@H]1O[C@H](CO[C@@H]2OC[C@](O)(CO)[C@H]2O)[C@@H](O)[C@H](O)[C@H]1O [CINNACASOLIDE B]
28.2 | > 85.2 | COc1cc(O[C@@H]2O[C@H](CO)[C@@H](O)[C@H](O)[C@H]2O)ccc1Oc1ccc(O[C@@H]2O[C@H](CO)[C@@H](O)[C@H](O)[C@H]2O)c(OC)c1 [CINNACASOLIDE C]
93.4 | 178 | O=C(O)/C=C/c1ccccc1 [CINNAMIC ACID]
72.5 | 204 | COc1cc(/C=C/C=O)ccc1O [CONIFERYL ALDEHYDE]
45.4 | > 152 | O=C(O)CCc1ccccc1O[C@@H]1O[C@H](CO)[C@@H](O)[C@H](O)[C@H]1O [DIHYDROMELILOTOSIDE]
22.4 | > 146 | COC(=O)CCc1ccccc1O[C@@H]1O[C@H](CO)[C@@H](O)[C@H](O)[C@H]1O [METHYL DIHYDROMELILOTOSIDE]
73.2 | 196 | O=C(O)/C=C/c1ccccc1O [O-COUMARIC ACID]
18.7 | > 117 | O[C@@H]1[C@@H](O)[C@@H](OC/C=C/c2ccccc2)O[C@H](CO[C@@H]2OC[C@H](O)[C@H](O)[C@H]2O)[C@H]1O [ROSAVIN]

SMILES | inhibition at 50 µg/mL [1] [%] | IC50 [2] [µM]
O=C/C=C/c1ccccc1 | 96.7 | 59
OC/C=C/c1ccccc1 [CINNAMIC ALCOHOL] | 47.6 | > 373
